Measurements reported in ChEMBL document CHEMBL4811313, “Himalaquinones A-G, Angucyclinone-Derived Metabolites Produced by the Himalayan Isolate Streptomyces sp. PU-MM59” (J Nat Prod, 2021).
Calls of active or inactive are those of the source. The calls are words filed in the database; no cut-off is given here.

What was measured:
A549 [1] = assay: Cytotoxicity against human A549 cells assessed as reduction in cell viability after 72 hrs by resazurin dye based fluorescence analysis; assay type: functional; conditions: A549, 72 h
Summary of the method: (§1)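 A549 (non-small-cell lung) and PC3 (prostate) human cancer cells from ATCC. Viability was read after 72 h, in triplicate. Runs were either a single 80 μM concentration or a dose-response. Actinomycin D served as the positive control.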

[2] = target: Eukaryotic translation initiation factor 4E-binding protein 1 (Homo sapiens) (UniProt Q13541); assay: Inhibition of 4E-BP1 phosphorylation in human HCT116 cells at 2 uM after 6 hrs by Western blot analysis; assay type: cell-based; conditions: HCT-116
Summary of the method: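 HCT116 cells were treated 6 h with 2 μM compound or with DMSO as negative control. Lysate was run on SDS-PAGE, blotted to PVDF and probed for phospho-4E-BP1 (Thr37/46, Ser65, Thr70), with chemiluminescent detection.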

PC-3 [3] = assay: Cytotoxicity against human PC3 cells assessed as reduction in cell viability after 72 hrs by resazurin dye based fluorescence analysis; assay type: functional; conditions: PC-3, 72 h; summary of the method: as §1
[4] = Toxicity in axolotl embryo at 1 uM after 7 days by tail regeneration assay; conditions: ambystoma mexicanum, 168 h, time 7 day
Summary of the method: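 Stage 42 embryos manually hatched, anaesthetised with benzocaine, given 2 mm tail amputations, then reared with or without test agent in artificial pond water at 18–19 °C for 7 days postamputation. Imaged at 0 and 7 DPA. Agents dissolved in DMSO, 0.1% final DMSO. Vehicle served as negative control, geldanamycin as positive control.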

Salmonella enterica = assay: Antibacterial activity against Salmonella enterica ATCC 10708 at <= 133 uM incubated for 16 hrs; assay type: functional, organism-based; conditions: dose microM <=133, time 16.0 hrs
Summary of the method: (§2)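 Microbial strains from ATCC or NRRL, tested in triplicate with a top concentration of 133 μM. Positive controls were kanamycin and ampicillin (S. aureus, M. luteus, S. enterica, E. coli) and amphotericin B (S. cerevisiae).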

A549 [5] = assay: Cytotoxicity against human A549 cells assessed as reduction in cell viability at 80 uM after 72 hrs by resazurin dye based fluorescence analysis; assay type: functional; summary of the method: as §1
PC-3 [6] = assay: Cytotoxicity against human PC3 cells assessed as reduction in cell viability at 80 uM after 72 hrs by resazurin dye based fluorescence analysis; assay type: functional; summary of the method: as §1
Mycolicibacterium aurum = assay: Antibacterial activity against Mycobacterium aurum ATCC 23366 at <= 133 uM incubated for 16 hrs; assay type: functional, organism-based; conditions: dose microM <=133, time 16.0 hrs; summary of the method: as §2
Micrococcus luteus = assay: Antibacterial activity against Micrococcus luteus NRRL B-287 at <= 133 uM incubated for 16 hrs; assay type: functional, organism-based; conditions: dose microM <=133, time 16.0 hrs; summary of the method: as §2
Escherichia coli = assay: Antibacterial activity against Escherichia coli NRRL B-3708 at <= 133 uM incubated for 16 hrs; assay type: functional, organism-based; conditions: dose microM <=133, time 16.0 hrs; summary of the method: as §2
Saccharomyces cerevisiae = assay: Antifungal activity against Saccharomyces cerevisiae ATCC 204508 at <= 133 uM after 16 hrs; assay type: functional, organism-based; conditions: dose microM <=133, time 16.0 hrs; summary of the method: as §2
Staphylococcus aureus = assay: Antibacterial activity against Staphylococcus aureus ATCC 6538 at <= 133 uM incubated for 16 hrs; assay type: functional, organism-based; conditions: dose microM <=133, time 16.0 hrs; summary of the method: as §2
Bacillus spizizenii = assay: Antibacterial activity against Bacillus subtilis ATCC 6633 at <= 133 uM incubated for 16 hrs; assay type: functional, organism-based; conditions: dose microM <=133, time 16.0 hrs; summary of the method: as §2
[7] = Toxicity in axolotl embryo at 10 uM after 7 days by tail regeneration assay; conditions: ambystoma mexicanum, 168 h, time 7 day
Summary of the method: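 Stage 42 axolotl embryos were hatched manually, anesthetized with benzocaine and given 2 mm tail amputations. They were reared at 18–19 °C in artificial pond water with compound (10 μM; one compound at 1.0 μM) in 0.1% final DMSO. Regeneration was imaged at 0 and 7 days postamputation. DMSO was the negative control and geldanamycin the positive control.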

Chain of Eukaryotic translation initiation factor 4E-binding protein 1 (Homo sapiens) (Q13541 whole entry): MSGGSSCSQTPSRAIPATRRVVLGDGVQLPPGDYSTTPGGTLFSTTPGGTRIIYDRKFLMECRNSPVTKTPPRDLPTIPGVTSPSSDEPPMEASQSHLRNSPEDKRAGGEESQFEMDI

SMILES | IC50 (A549 [1]) [nM] | inhibition [2] | IC50 (PC-3 [3]) [nM] | Activity (Salmonella enterica) | Activity (Mycolicibacterium aurum) | Activity (Micrococcus luteus) | Activity (Escherichia coli) | Activity (Saccharomyces cerevisiae) | Activity (Staphylococcus aureus) | Activity (Bacillus spizizenii) | Activity [7] | other results
Cc1cc(O)c2c3c(ccc2c1)C(=O)c1c(O[C@H]2C[C@@H](O)[C@H](O[C@H]4C[C@@H](O[C@H]5CC[C@H](O[C@H]6CC[C@H](O[C@H]7C[C@@H](O[C@H]8CC[C@H](O)[C@H](C)O8)[C@H](O)[C@@H](C)O7)[C@@H](C)O6)[C@H](C)O5)[C@H](O)[C@@H](C)O4)[C@@H](C)O2)cccc1C3=O | < 500 | Active | < 500 |  |  |  |  |  |  |  |  | 
C[C@@H]1O[C@@H](O[C@H]2[C@H](O)C[C@H](c3ccc4c(c3O)C(=O)C3=C(C4=O)[C@@]4(O)C(=O)C[C@](C)(O[C@H]5CC[C@H](O[C@H]6C=CC(=O)[C@H](C)O6)[C@H](C)O5)C[C@@]4(O)C=C3)O[C@@H]2C)C=CC1=O [SAQUAYAMYCINS A] | < 500 | Active | < 500 |  |  |  |  |  |  |  |  | Activity [4]: Toxic
Cc1cc(O)c2c(c1)C[C@@H](O)C1=C2C(=O)c2cccc(O[C@H]3C[C@@H](O)[C@H](O[C@H]4C[C@@H](O[C@H]5CC[C@H](O[C@H]6CC[C@H](O[C@H]7C[C@@H](O[C@H]8CC[C@H](O)[C@H](C)O8)[C@H](O)[C@@H](C)O7)[C@@H](C)O6)[C@H](C)O5)[C@H](O)[C@@H](C)O4)[C@@H](C)O3)c2C1=O | < 500 | Active | < 500 |  |  |  |  |  |  |  |  | 
CC(=O)OC(=O)C(O)/C(C)=C\c1c(O)cc2c(c1O)C(=O)c1cccc(O)c1C2=O (stereo unspecified) |  |  |  | inactive | inactive | inactive | inactive | inactive | inactive | inactive |  | Activity (A549 [5]): inactive; Activity (PC-3 [6]): inactive
C[C@@H]1O[C@@H](O[C@@H]2C[C@H](c3ccc4c(c3O)C(=O)C3=C(C4=O)[C@@]4(O[C@H]5CC[C@H](O)[C@H](C)O5)C(=O)C[C@](C)(O)C[C@@]4(O)C=C3)O[C@H](C)[C@H]2O)CC[C@@H]1O[C@H]1C[C@@H](O)[C@H](O)[C@@H](C)O1 |  |  |  |  |  |  |  |  |  |  | Non-Toxic | 
COC(=O)C/C(C)=C\c1c(O)cc2c(c1O)C(=O)c1cccc(O)c1C2=O |  |  |  | inactive | inactive | inactive | inactive | inactive | inactive | inactive |  | Activity (A549 [5]): inactive; Activity (PC-3 [6]): inactive
C[C@@H]1O[C@@H](O[C@H]2CC[C@H](O[C@@]3(C)CC(=O)[C@]4(O)C5=C(C=C[C@]4(O)C3)C(=O)c3c(ccc([C@H]4C[C@@H](O)[C@H](O[C@H]6CC[C@H](O)[C@H](C)O6)[C@@H](C)O4)c3O)C5=O)O[C@H]2C)C=CC1=O [SAQUAYAMYCIN K] | < 500 | Active | < 500 |  |  |  |  |  |  |  |  | 
C[C@@H]1O[C@@H](O[C@H]2CC[C@H](O[C@@]3(C)CC(=O)[C@]4(O)C5=C(C=C[C@]4(O)C3)C(=O)c3c(ccc([C@H]4C[C@@H](O)[C@H](O)[C@@H](C)O4)c3O)C5=O)O[C@H]2C)C=CC1=O [SAQUAYAMYCIN G] |  |  |  |  |  |  |  |  |  |  | Non-Toxic | 
Cc1cc(O)c2c3c(ccc2c1)C(=O)c1c(O[C@H]2C[C@@H](O)[C@H](O[C@H]4C[C@@H](O)[C@H](O)[C@@H](C)O4)[C@@H](C)O2)cccc1C3=O [LANDOMYCIN O] |  |  |  |  |  |  |  |  |  |  | Toxic | 
C[C@@H]1O[C@@H](O[C@H]2CC[C@H](O[C@@]3(C)CC(=O)[C@]4(O)C5=C(C=C[C@]4(O)C3)C(=O)c3c(ccc([C@H]4C[C@@H](O)[C@H](O[C@@H]6O[C@@H](C)C(=O)C=C6N)[C@@H](C)O4)c3O)C5=O)O[C@H]2C)C=CC1=O [SAQUAYAMYCIN I] |  |  |  |  |  |  |  |  |  |  | Non-Toxic | 
COc1cccc2c1C(=O)c1ccc(/C=C(/C)CC(=O)O)c(O)c1C2=O |  |  |  | inactive | inactive | inactive | inactive | inactive | inactive | inactive |  | Activity (A549 [5]): inactive; Activity (PC-3 [6]): inactive
COc1cccc2c1C(=O)c1ccc(/C=C(\C)CC(=O)O)c(O)c1C2=O |  |  |  | inactive | inactive | inactive | inactive | inactive | inactive | inactive |  | Activity (A549 [5]): inactive; Activity (PC-3 [6]): inactive
Cc1cc(O)c2c3c(ccc2c1)C(=O)c1c(O[C@H]2C[C@@H](O)[C@H](O[C@H]4C[C@@H](O[C@H]5CC[C@H](O[C@H]6C[C@@H](O)[C@H](O[C@H]7C[C@@H](O)[C@H](O)[C@@H](C)O7)[C@@H](C)O6)[C@H](C)O5)[C@H](O)[C@@H](C)O4)[C@@H](C)O2)cccc1C3=O [LANDOMYCIN M] |  |  |  |  |  |  |  |  |  |  | Toxic | 
Cc1cc(O)c2c(c1)C[C@@H](O)C1=C2C(=O)c2c(O)ccc(O[C@H]3C[C@@H](O)[C@H](O[C@H]4C[C@@H](O[C@H]5CC[C@H](O[C@H]6C[C@@H](O)[C@H](O[C@H]7C[C@@H](O[C@H]8CC[C@H](O)[C@H](C)O8)[C@H](O)[C@@H](C)O7)[C@@H](C)O6)[C@H](C)O5)[C@H](O)[C@@H](C)O4)[C@@H](C)O3)c2C1=O [LANDOMYCIN A] | < 500 | Active | < 500 |  |  |  |  |  |  |  |  | 
Cc1cc(O)c2c(c1)C[C@@H](O)C1=C2C(=O)c2cccc(O[C@H]3C[C@@H](O)[C@H](O[C@H]4C[C@@H](O[C@H]5CC[C@H](O[C@H]6C[C@@H](O)[C@H](O[C@H]7C[C@@H](O)[C@H](O)[C@@H](C)O7)[C@@H](C)O6)[C@H](C)O5)[C@H](O)[C@@H](C)O4)[C@@H](C)O3)c2C1=O [LANDOMYCIN V] |  |  |  |  |  |  |  |  |  |  | Toxic | 
C/C(=C/c1c(O)cc2c(c1O)C(=O)c1cccc(O)c1C2=O)CC(=O)O |  |  |  | inactive | inactive | inactive | inactive | inactive | inactive | inactive |  | Activity (A549 [5]): inactive; Activity (PC-3 [6]): inactive
C[C@@H]1O[C@H]2O[C@H]3[C@@H](C)O[C@@H](c4ccc5c(c4O)C(=O)C4=C(C5=O)[C@@]5(O)C(=O)C[C@](C)(O[C@H]6CC[C@H](O[C@H]7CC[C@H](O)[C@H](C)O7)[C@H](C)O6)C[C@@]5(O)C=C4)C[C@H]3O[C@H]2CC1=O | < 500 | Active | < 500 |  |  |  |  |  |  |  | Non-Toxic | 
C[C@@H]1O[C@H]2O[C@H]3[C@@H](C)O[C@@H](c4ccc5c(c4O)C(=O)C4=C(C5=O)[C@@]5(O)C(=O)C[C@](C)(O)C[C@@]5(O)C=C4)C[C@H]3O[C@H]2CC1=O |  |  |  |  |  |  |  |  |  |  | Non-Toxic | 
C[C@@H]1O[C@@H](O[C@H]2CC[C@H](O[C@@]3(C)CC(=O)[C@]4(O)C5=C(C=C[C@]4(O)C3)C(=O)c3c(ccc([C@H]4C[C@H]6O[C@H]7CC(=O)[C@H](C)O[C@H]7O[C@H]6[C@@H](C)O4)c3O)C5=O)O[C@H]2C)C(N)=CC1=O |  |  |  |  |  |  |  |  |  |  | Non-Toxic | 
C[C@@H]1O[C@@H](O[C@H]2CC[C@H](O[C@@]3(C)CC(=O)[C@]4(O)C5=C(C=C[C@]4(O)C3)C(=O)c3c(ccc([C@H]4C[C@H]6O[C@H]7CC(=O)[C@H](C)O[C@H]7O[C@H]6[C@@H](C)O4)c3O)C5=O)O[C@H]2C)C=CC1=O | < 500 | Active | < 500 |  |  |  |  |  |  |  |  | 
COc1cccc2c1C(=O)c1cc(O)c(/C=C(/C)CC(=O)O)c(O)c1C2=O |  |  |  | inactive | inactive | inactive | inactive | inactive | inactive | inactive |  | Activity (A549 [5]): inactive; Activity (PC-3 [6]): inactive
COc1cccc2c1C(=O)C1=C(C2=O)c2c(O)cc(C)cc2[C@@H](O)[C@H]1O | 1880 | inactive | 320 | inactive | inactive | inactive | inactive | inactive | inactive | inactive | Non-Toxic | 
